This is a sample that favours compounds with a hit; in the whole collection about 2.2% have one here.
COUP-TFII inh – NR2F2 transcriptional activity inhibitors, primary screen, cell-based, luciferase reporter, HEK293T, luminescence. inhibition, % at 8.6 µM. HEK293T NGFI-A luciferase reporter. actives 0.7% (n = 370,000);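 active = inhibition above a per-plate cutoff, mean inhibition of test wells between control levels plus 3 SD, cut at about 38% in these data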;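 note: cells cotransfected with COUP-TFII expression vector driving the NGFI-A reporter; 0% = median of COUP-TF2 test wells and 100% = reporter-only cells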
GalR3 antagonist – GalR3 antagonists in HEK293 cells, primary screen, cell-based, fluorescence readout. Galanin receptor type 3 (Homo sapiens), O60755. HEK293 GalR3-CNG cAMP membrane potential fluorescence; galR3 body fused to GalR1 C-terminus. inhibition, % at 3 µM. actives 0.44% (n = 360,000). AID 651719, 2012;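 active = inhibition above the screen-wide average plus 3 SD, cut at about 13% in these data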;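 note: forskolin and galanin both at EC90 stimulate the cells; cAMP rise reported by CNG channel membrane potential dye signal; 0% = forskolin plus galanin with DMSO and 100% = forskolin alone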
NR2E3 ag-1 – NR2E3 agonists in two-hybrid cells, primary screen, cell-based, luminescence, CHO-S, Gal4-NCOR/VP16-NR2E3. luciferase. inhibition of corepressor binding, % at 3.98 µM. Photoreceptor-specific nuclear receptor (Homo sapiens), Q9Y5X4. actives 0.35% (n = 360,000);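 active = inhibition above the mean of all tested compounds plus 3 SD, cut at about 70% in these data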;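 note: 0% = DMSO with NR2E3 transfected cells and 100% = cells lacking NR2E3 construct; higher means lower luciferase signal from less NR2E3 corepressor binding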
Target sequence (Q9Y5X4 whole entry, looked up, the tested form may be a part): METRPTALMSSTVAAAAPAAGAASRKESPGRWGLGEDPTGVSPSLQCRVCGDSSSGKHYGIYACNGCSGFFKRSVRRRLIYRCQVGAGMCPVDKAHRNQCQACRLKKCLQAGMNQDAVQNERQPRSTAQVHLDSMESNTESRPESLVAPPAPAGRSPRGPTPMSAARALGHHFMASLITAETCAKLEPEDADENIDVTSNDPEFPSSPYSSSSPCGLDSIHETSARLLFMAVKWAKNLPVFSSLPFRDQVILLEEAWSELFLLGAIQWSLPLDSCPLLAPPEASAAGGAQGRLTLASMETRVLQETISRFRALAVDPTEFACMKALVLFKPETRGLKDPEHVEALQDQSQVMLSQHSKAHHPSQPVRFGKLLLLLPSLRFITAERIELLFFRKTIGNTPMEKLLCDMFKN
NR2E3 ag-2 – inhibitors of NR2E3-RetCOR corepressor binding, primary screen, NR2E3 agonist project, biochemical, TR-FRET, GST-NR2E3, biotin-RetCOR | inhibition of corepressor binding, % at 4.78 µM | Photoreceptor-specific nuclear receptor (Homo sapiens), Q9Y5X4 | 1536-well | actives 0.12% (n = 320,000);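 active = percent inhibition above the cutoff of mean plus 3 SD of all tested compounds, set per screening campaign, cut at about 20% in these data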;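 note: 0% = DMSO wells and 100% = biotin wells as full block of FRET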
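Material: NR2E3–RetCOR corepressor complex / Incubation: Compound–protein incubation for 5 h at 4 °C / Dosing: compound at 4.8 µM, single dose / Detection: time-resolved FRET / Benchmarks: high control biotin, low control 0.6% DMSO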
SMARCA2 act – SMARCA2 (BRM) function activators, primary screen, cell-based, luminescence, high throughput; MG213 cells, MMTV-luciferase reporter, dexamethasone, overnight; activation, % at 9.1 µM; actives 1% (n = 370,000); AID 652017, 2013; in the data active = activation above about 7.8%;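 note: 0% = vehicle wells and 100% = reference activator wells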
NR2E3 agonist cf – NR2E3 agonists, confirmation, biochemical, TR-FRET | AID 2379, 2010 | activation (reported as inhibition), % at 3.98 µM | cell-free NR2E3 corepressor release, 5 h | shares compounds with NR2E3 ag-2 | actives 39% (n = 360); in the data active = activation above about 20%
PPARg-NCOR2 ctr – agonists of PPARg-NCOR2 corepressor interaction, counter-screen for NR2E3 agonist project, biochemical, TR-FRET. shares compounds with NR2E3 ag-2. TR-FRET PPARg-NCOR2 coregulator interaction. inhibition, % at 3.98 µM. actives 45% (n = 360); in the data active = inhibition above about 20%;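 note: 0% = DMSO vehicle and 100% = wells without protein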
* hit, by the source's call.

What do the screens show for `Cc1ccc(OC(=O)CCC(=O)Nc2ccc(C)c(C)c2)cc1`?
COUP-TFII inh: -11; GalR3 antagonist: 1; NR2E3 ag-1: 2; NR2E3 ag-2: -2; SMARCA2 act: -1

How did COC(=O)CCCCC1SCC2NC(=O)NC21O (centres undefined) do in these assays?
COUP-TFII inh: -20; GalR3 antagonist: -7; NR2E3 ag-1: -22; NR2E3 ag-2: 76*; SMARCA2 act: -1; NR2E3 agonist cf: 80*; PPARg-NCOR2 ctr: 80*

What do the screens show for `O=C(NCc1ccccc1Cl)C1CCC(CNS(=O)(=O)c2cccc3cccnc23)CC1` (centres undefined)?
COUP-TFII inh: 18; SMARCA2 act: -4

What do the screens show for `Cc1ccnc(NC(=S)N2CC3CN(c4cccc(C(F)(F)F)c4)CC3C2)c1` (centres undefined)?
COUP-TFII inh: 12

Results for COC(=O)c1c(Cl)c2n3ccccc3c(C)c(-c3ccccc3)c-2c1C(=O)OC ?
COUP-TFII inh: -4; GalR3 antagonist: -3; NR2E3 ag-1: -1; NR2E3 ag-2: 61*; SMARCA2 act: -2; NR2E3 agonist cf: 69*; PPARg-NCOR2 ctr: 70*

What do the screens show for `COc1ccc(CNc2ncnc3c2[nH]c2cc(OC)c(OC)cc23)cc1`?
COUP-TFII inh: -25; GalR3 antagonist: 0; NR2E3 ag-1: 17; NR2E3 ag-2: 1; SMARCA2 act: -3

How did O=C(NCc1ccncc1)c1ccc(Oc2ccccc2)cc1 do in these assays?
COUP-TFII inh: 22; GalR3 antagonist: -11; NR2E3 ag-1: -8; NR2E3 ag-2: 5; SMARCA2 act: -4

What do the screens show for `COC(=O)[C@H](C(C)C)N(CCCc1cn(Cc2ccc(C)cc2)nn1)S(=O)(=O)c1ccc(F)cc1Br`?
COUP-TFII inh: -7; SMARCA2 act: -2

How did Cc1cc(NC(=O)CSc2nnnn2-c2ccccc2F)no1 do in these assays?
COUP-TFII inh: -7; GalR3 antagonist: -10; NR2E3 ag-1: -6; NR2E3 ag-2: 8; SMARCA2 act: -1

How did CCCCNC(=O)C1CCCN1C(=O)Nc1cc(C)cc(C)c1 (centres undefined) do in these assays?
COUP-TFII inh: -13; SMARCA2 act: -1

Results for CCOC(=O)c1ccc(N2CSC3=C(C#N)C(c4cccs4)CC(=O)N3C2)cc1 (centres undefined) ?
COUP-TFII inh: 9; NR2E3 ag-1: -11; NR2E3 ag-2: 27*; SMARCA2 act: -1; NR2E3 agonist cf: -5; PPARg-NCOR2 ctr: 38*

How did Cc1oc2c(c1C(=O)NCc1cccnc1)C(=O)c1ccccc1C2=O do in these assays?
NR2E3 ag-2: 22*; NR2E3 agonist cf: 19; PPARg-NCOR2 ctr: 0

What do the screens show for `CC(=O)N1CCN(c2ccc(NC(=O)c3ccc4c(c3)OCO4)cc2)CC1`?
COUP-TFII inh: -16; GalR3 antagonist: -4; NR2E3 ag-1: 6; NR2E3 ag-2: 0; SMARCA2 act: -1

Results for CCOC(=O)c1sc(NC(=O)c2ccco2)nc1-c1ccccc1 ?
COUP-TFII inh: 7; GalR3 antagonist: -4; NR2E3 ag-1: 6; NR2E3 ag-2: 20*; SMARCA2 act: 7.9*; NR2E3 agonist cf: 9; PPARg-NCOR2 ctr: 25*

Results for O=C(CSc1ncnc2c1oc1ccccc12)c1cccs1 ?
COUP-TFII inh: -6; GalR3 antagonist: 3; NR2E3 ag-1: -64; NR2E3 ag-2: 31*; SMARCA2 act: 1; NR2E3 agonist cf: 25*; PPARg-NCOR2 ctr: 25*

What do the screens show for `Cc1ccc(NC(=O)C2CCCN(c3nnc(-n4cccc4)s3)C2)c(C)c1` (centres undefined)?
COUP-TFII inh: 0; SMARCA2 act: -4

How did COC(=O)C1=C(C)N(Cc2ccc(Br)cc2)C(=S)NC1c1ccc(OC)cc1 (centres undefined) do in these assays?
COUP-TFII inh: 6; GalR3 antagonist: -9; SMARCA2 act: -3

What do the screens show for `C[C@@H]1COc2cc(Br)ccc2S(=O)(=O)N1Cc1cn(CC2CCCCC2)nn1`?
COUP-TFII inh: 8; SMARCA2 act: -2

What do the screens show for `Cc1cc(=O)n(C2CCS(=O)(=O)C2)[nH]1` (centres undefined)?
COUP-TFII inh: -6; GalR3 antagonist: -1; NR2E3 ag-1: -10; NR2E3 ag-2: 33*; SMARCA2 act: -3; NR2E3 agonist cf: -5; PPARg-NCOR2 ctr: -4

Results for Cc1cccc(NC(=O)CSc2ncnc3c2oc2ccccc23)c1 ?
COUP-TFII inh: -6; GalR3 antagonist: 4; NR2E3 ag-1: 5; NR2E3 ag-2: 60*; SMARCA2 act: -1; NR2E3 agonist cf: 66*; PPARg-NCOR2 ctr: 72*

Results for O=C(CSc1nc2ccccc2nc1N1CCCCC1)NCc1ccc(Cl)cc1Cl ?
COUP-TFII inh: -1; SMARCA2 act: 8

How did Cc1cc(C)cc(C(=O)OCCCN(C)C2CN(Cc3cn(Cc4ccc([N+](=O)[O-])cc4)nn3)S(=O)(=O)C2)c1 (centres undefined) do in these assays?
COUP-TFII inh: 31; SMARCA2 act: -2

Results for O=C(C1=C(O)C(=O)N(CCCN2CCOCC2)C1c1ccc(Cl)cc1)c1cc2ccccc2o1 (centres undefined) ?
COUP-TFII inh: 9; GalR3 antagonist: -8; NR2E3 ag-2: 30*; SMARCA2 act: -1; NR2E3 agonist cf: 28*; PPARg-NCOR2 ctr: 21*

What do the screens show for `CCOc1ccccc1NC(=O)CCSc1nc2n[nH]c(C)c2c(=N)n1-c1ccccc1Cl`?
COUP-TFII inh: 5; GalR3 antagonist: -3; NR2E3 ag-1: -30; NR2E3 ag-2: 26*; SMARCA2 act: 0; NR2E3 agonist cf: 32*; PPARg-NCOR2 ctr: 34*

Results for Cc1ccccc1CNc1ncnc2cc(Cl)ccc12 ?
COUP-TFII inh: 10; GalR3 antagonist: -1; NR2E3 ag-1: 6; NR2E3 ag-2: 79*; SMARCA2 act: -3; NR2E3 agonist cf: 82*; PPARg-NCOR2 ctr: 82*

From PubChem
